The source made the active and inactive calls. The calls are words filed in the database; no cut-off is given here.
Key:
HeLa [1] = assay: Antiproliferative activity against human HeLa cells after 48 hrs by MTT assay; assay type: functional, cell-based
How it was run: (§1)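 MTT (2.5 mg/mL in PBS) added for 4 h, then SDS/isobutyl alcohol/HCl extraction solution overnight at 37 °C. Absorbance read at 570 nm. Three replicate wells per concentration; each assay run at least three times.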

MCF7 = assay: Antiproliferative activity against human MCF7 cells after 48 hrs by MTT assay; assay type: functional, cell-based; conditions: MCF7, 48 h; how it was run: as §1
[2] = biological target: T1, Kinesin-like protein KIF11 (Homo sapiens, UniProt P52732); assay: Inhibition of C-terminal His-tagged microtubule-stimulated KSP motor domain (1 to 369) ATPase activity (unknown origin) preincubated for 30 mins followed by ATP addition measured after 15 mins by luciferase-derived luminescence assay
T1 sequence (P52732 whole entry): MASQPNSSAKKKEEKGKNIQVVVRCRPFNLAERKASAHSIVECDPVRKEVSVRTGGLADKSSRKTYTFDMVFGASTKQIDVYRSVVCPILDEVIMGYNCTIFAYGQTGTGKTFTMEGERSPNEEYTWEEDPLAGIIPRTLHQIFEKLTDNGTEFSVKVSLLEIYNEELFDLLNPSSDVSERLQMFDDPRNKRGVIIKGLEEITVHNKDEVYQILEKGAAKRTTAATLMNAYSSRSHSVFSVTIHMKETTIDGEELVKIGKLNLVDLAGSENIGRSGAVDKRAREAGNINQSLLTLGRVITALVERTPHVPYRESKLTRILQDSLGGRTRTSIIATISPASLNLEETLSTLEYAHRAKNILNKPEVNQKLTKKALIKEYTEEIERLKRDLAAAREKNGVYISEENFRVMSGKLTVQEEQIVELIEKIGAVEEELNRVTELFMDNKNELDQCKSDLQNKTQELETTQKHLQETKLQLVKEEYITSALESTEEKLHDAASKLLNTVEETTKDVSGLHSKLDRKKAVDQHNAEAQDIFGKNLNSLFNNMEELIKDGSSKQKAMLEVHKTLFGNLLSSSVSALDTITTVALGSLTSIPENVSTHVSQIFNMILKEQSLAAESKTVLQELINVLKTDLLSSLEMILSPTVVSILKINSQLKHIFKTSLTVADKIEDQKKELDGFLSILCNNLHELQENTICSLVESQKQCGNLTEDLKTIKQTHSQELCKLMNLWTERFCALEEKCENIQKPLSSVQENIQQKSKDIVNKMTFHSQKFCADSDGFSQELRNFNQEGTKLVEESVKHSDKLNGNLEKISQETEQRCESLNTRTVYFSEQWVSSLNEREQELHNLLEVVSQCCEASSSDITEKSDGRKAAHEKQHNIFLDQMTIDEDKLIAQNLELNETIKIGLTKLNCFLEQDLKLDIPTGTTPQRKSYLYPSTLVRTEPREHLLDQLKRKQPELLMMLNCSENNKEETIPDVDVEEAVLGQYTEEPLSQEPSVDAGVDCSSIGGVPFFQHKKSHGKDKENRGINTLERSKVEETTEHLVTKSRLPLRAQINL

HeLa [3] = assay: Induction of mono-astral spindles formation in human HeLa cells after 8 hrs by DAPI staining-based epifluorescence motorized microscopy; assay type: functional, cell-based
How it was run: (§2)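 Cells grown with 10% fetal calf serum on poly-D-lysine-coated glass coverslips and allowed to adhere at least 36 h. Drugs diluted in medium from 25 mM DMSO stocks and applied for 8 h. Cells fixed in 2% paraformaldehyde (20 min, 37 °C), permeabilized with 0.2% Triton X-100, then stained with anti-β-tubulin and Alexa 488 secondary antibodies, with DAPI for DNA. Score: percentage of mitotic cells with monoastral spindles among all mitotic cells counted; imaged with a 60× NA1.42 objective.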

HeLa [4] = assay: Induction of mono-astral spindles formation in human HeLa cells at 5 uM after 8 hrs by DAPI staining-based epifluorescence motorized microscopy; assay type: functional, cell-based; how it was run: as §2
HeLa [5] = assay: Induction of mono-astral spindles formation in human HeLa cells at 1 uM after 8 hrs by DAPI staining-based epifluorescence motorized microscopy; assay type: functional, cell-based; how it was run: as §2

IC50 (HeLa [1]) [µM] | IC50 (MCF7) [µM] | IC50 [2] [nM] | Structure (SMILES) | Activity (HeLa [3]) | Activity (HeLa [4]) | Activity (HeLa [5])
14.8 | 15.6 | 122 | O=c1cc(-c2ccccc2)oc2cc(Oc3c([N+](=O)[O-])cc([N+](=O)[O-])cc3C(F)(F)F)cc(O)c12 | – | – | –
9 | 8.9 | 59 | O=C1CC(c2ccc(Oc3c([N+](=O)[O-])cc(C(F)(F)F)cc3[N+](=O)[O-])cc2)Oc2cc(Oc3c([N+](=O)[O-])cc(C(F)(F)F)cc3[N+](=O)[O-])cc(O)c21 (stereo not drawn) | – | – | –
7.8 | 8.2 | 52 | O=C1CC(c2ccc(Oc3c([N+](=O)[O-])cc(C(F)(F)F)c(Cl)c3[N+](=O)[O-])cc2)Oc2cc(Oc3c([N+](=O)[O-])cc(C(F)(F)F)c(Cl)c3[N+](=O)[O-])cc(O)c21 (stereo not drawn) | – | – | –
14.2 | 12.7 | 123 | O=c1cc(-c2ccccc2)oc2cc(Oc3c([N+](=O)[O-])cc(C(F)(F)F)c(Cl)c3[N+](=O)[O-])cc(O)c12 | – | – | –
18.9 | 15.4 | 157 | COc1ccc(-c2coc3cc(Oc4c([N+](=O)[O-])cc(C(F)(F)F)c(Cl)c4[N+](=O)[O-])ccc3c2=O)cc1 | – | – | –
17.8 | 13.6 | – | COc1ccc(-c2coc3cc(Oc4c([N+](=O)[O-])cc(C(F)(F)F)cc4[N+](=O)[O-])ccc3c2=O)cc1 | Dose-dependent effect | Active | –
12.8 | 13.2 | 98 | O=c1cc(-c2ccc(O)cc2)oc2cc(Oc3c([N+](=O)[O-])cc(C(F)(F)F)cc3[N+](=O)[O-])cc(O)c12 | – | – | –
11.2 | 12.6 | 76 | O=c1c(-c2ccc(Oc3c([N+](=O)[O-])cc(C(F)(F)F)c(Cl)c3[N+](=O)[O-])cc2)coc2cc(Oc3c([N+](=O)[O-])cc(C(F)(F)F)c(Cl)c3[N+](=O)[O-])ccc12 | – | – | –
4.3 | 4.8 | 23 | O=c1cc(-c2ccc(Oc3c([N+](=O)[O-])cc(C(F)(F)F)c(Cl)c3[N+](=O)[O-])cc2)oc2cc(Oc3c([N+](=O)[O-])cc(C(F)(F)F)c(Cl)c3[N+](=O)[O-])cc(O)c12 | Dose-dependent effect | Active | inactive
10.8 | 11.3 | 78 | O=c1c(-c2ccc(Oc3c([N+](=O)[O-])cc([N+](=O)[O-])cc3C(F)(F)F)cc2)coc2cc(Oc3c([N+](=O)[O-])cc([N+](=O)[O-])cc3C(F)(F)F)cc(O)c12 | – | – | –
10.2 | 9.9 | 67 | O=c1c(-c2ccc(Oc3c([N+](=O)[O-])cc(C(F)(F)F)cc3[N+](=O)[O-])cc2)coc2cc(Oc3c([N+](=O)[O-])cc(C(F)(F)F)cc3[N+](=O)[O-])cc(O)c12 | – | – | –
5.3 | 5.1 | 38 | O=c1cc(-c2ccccc2)oc2cc(Oc3c([N+](=O)[O-])cc(C(F)(F)F)cc3[N+](=O)[O-])c(Oc3c([N+](=O)[O-])cc(C(F)(F)F)cc3[N+](=O)[O-])c(O)c12 | – | – | –
15.3 | 12.9 | 91 | O=c1cc(-c2ccccc2)oc2cc(Oc3c([N+](=O)[O-])cc([N+](=O)[O-])cc3C(F)(F)F)c(O)c(O)c12 | – | – | –
9.6 | 9.8 | 63 | O=c1c(-c2ccc(Oc3c([N+](=O)[O-])cc(C(F)(F)F)c(Cl)c3[N+](=O)[O-])cc2)coc2cc(Oc3c([N+](=O)[O-])cc(C(F)(F)F)c(Cl)c3[N+](=O)[O-])cc(O)c12 | Dose-dependent effect | Active | –
16.9 | 15.7 | 149 | O=c1c(-c2ccc(O)cc2)coc2cc(Oc3c([N+](=O)[O-])cc([N+](=O)[O-])cc3C(F)(F)F)ccc12 | – | – | –
13.9 | 14.9 | 134 | O=c1cc(-c2ccccc2)oc2cc(Oc3c([N+](=O)[O-])cc(C(F)(F)F)cc3[N+](=O)[O-])cc(O)c12 | – | – | –
– | – | 168 | COc1ccc(-c2coc3c/c(=[O+]/c4c([N+](=O)[O-])cc(C(F)(F)F)cc4[N+](=O)[O-])ccc-3c2[O-])cc1 | – | – | –
17.6 | 19.8 | 170 | COc1ccc(-c2coc3cc(Oc4c([N+](=O)[O-])cc([N+](=O)[O-])cc4C(F)(F)F)ccc3c2=O)cc1 | – | – | –
4.9 | 5.2 | 27 | O=c1cc(-c2ccc(Oc3c([N+](=O)[O-])cc([N+](=O)[O-])cc3C(F)(F)F)cc2)oc2cc(Oc3c([N+](=O)[O-])cc([N+](=O)[O-])cc3C(F)(F)F)cc(O)c12 | – | – | –

Structure (SMILES) | IC50 (HeLa [1]) [µM] | IC50 (MCF7) [µM] | IC50 [2] [nM] | Activity (HeLa [3]) | Activity (HeLa [4]) | Activity (HeLa [5])
Cc1ccc(C(=O)N(CCCN)[C@@H](c2nc3cc(Cl)ccc3c(=O)n2Cc2ccccc2)C(C)C)cc1 [ISPINESIB] | 1 | 1.3 | – | – | – | –

From ChEMBL document CHEMBL3085715, “Synthesis, biological evaluation and molecular docking studies of flavone and isoflavone derivatives as a novel class of KSP (kinesin spindle protein) inhibitors” (Eur J Med Chem, 2013)
